High-throughput results deposited in PubChem BioAssay by several laboratories.
This is a sample that favours compounds with a hit; in the whole collection about 2.3% have one here.
CHT inh: human CHT choline transport inhibition | Q9GZV3 | CHT-expressing cells, membrane potential dye, choline response; stronger effect = lower value | B-score at 10 µM | hit rate 0.86% among 310,000 | AID 488975;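 active means B-score over 3 SD under the library average, and starting fluorescence ratio not unusually high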;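 further: choline stimulus applied at its EC90 after an EC20 pre-addition; B-score computed on integrated fluorescence ratio after choline addition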
CHT PAM: human CHT allosteric activation; Q9GZV3; CHT-expressing cells, membrane potential dye, choline EC20; stronger effect = higher value; LV-AA mutant CHT in HEK293 cells; B-score at 10 µM; hit rate 0.49% among 310,000; AID 488977;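 active means initial fluorescence not abnormally high and integrated response B-score, plate-corrected, over 3 SD above library mean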
NR2E3 ag-1: human photoreceptor-specific nuclear receptor agonism; CHO-S Gal4-NCOR/VP16-NR2E3 two-hybrid, luciferase; inhibition of corepressor binding, % at 3.98 µM; hit rate 0.35% among 360,000; AID 602229;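 active means inhibition above the mean of all tested compounds plus 3 SD, cut at about 70% in these data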;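 further: higher means lower luciferase signal from less NR2E3 corepressor binding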
Target sequence (Q9Y5X4 whole entry, looked up, the tested form may be a part): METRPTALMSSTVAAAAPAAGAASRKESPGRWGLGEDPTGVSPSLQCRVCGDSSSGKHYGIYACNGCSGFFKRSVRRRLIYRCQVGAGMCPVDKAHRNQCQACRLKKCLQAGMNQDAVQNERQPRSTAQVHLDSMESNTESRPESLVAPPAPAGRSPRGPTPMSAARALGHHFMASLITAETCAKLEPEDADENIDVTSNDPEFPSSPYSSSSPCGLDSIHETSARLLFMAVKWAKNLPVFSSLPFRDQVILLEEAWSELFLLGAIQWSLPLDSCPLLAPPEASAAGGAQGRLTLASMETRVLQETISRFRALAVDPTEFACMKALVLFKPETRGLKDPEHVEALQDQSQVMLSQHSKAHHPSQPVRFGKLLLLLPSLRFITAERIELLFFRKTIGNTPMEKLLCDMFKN
NR2E3 ag-2: NR2E3 (human) agonism | GST-NR2E3/biotin-RetCOR TR-FRET, 1536-well | AID 2300 | Q9Y5X4 | inhibition of corepressor binding, % at 4.78 µM | hit rate 0.12% among 320,000;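 active means percent inhibition above the cutoff of mean plus 3 SD of all tested compounds, set per screening campaign, cut at about 20% in these data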
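Test system – NR2E3–RetCOR corepressor complex · Quantity – NR2E3 fusion 1.35 nM · Buffer or medium – Tris pH 7.5 · Incubation – Compound–protein incubation for 5 h at 4 °C · Technique – TR-FRET, Eu(K)-anti-GST donor, streptavidin-D2 acceptor, ex 340, em 617/671 nm · Evaluation – percent inhibition of 671/617 nm emission ratio versus biotin and DMSO controls · Plate – 1536-well format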
GalR3 antag: human GalR3 antagonism; O60755; HEK293 GalR3-CNG cAMP membrane potential fluorescence; galR3 body fused to GalR1 C-terminus; inhibition, % at 3 µM; hit rate 0.44% among 360,000; AID 651719;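 active means inhibition above the screen-wide average plus 3 SD, cut at about 13% in these data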;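 further: forskolin and galanin both at EC90 stimulate the cells; cAMP rise reported by CNG channel membrane potential dye signal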
Target sequence (O60755 1-299 limits assumed): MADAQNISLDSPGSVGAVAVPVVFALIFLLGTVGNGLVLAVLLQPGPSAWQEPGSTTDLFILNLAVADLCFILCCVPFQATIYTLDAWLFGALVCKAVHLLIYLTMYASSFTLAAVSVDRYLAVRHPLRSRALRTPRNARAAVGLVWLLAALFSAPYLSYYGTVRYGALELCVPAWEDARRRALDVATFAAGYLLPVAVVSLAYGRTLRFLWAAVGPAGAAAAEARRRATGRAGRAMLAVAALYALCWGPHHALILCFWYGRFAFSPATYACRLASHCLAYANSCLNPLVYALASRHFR
COUP-TFII inh: blocks human COUP-TFII nuclear receptor; HEK293T NGFI-A luciferase reporter, luminescence; inhibition, % at 8.6 µM; hit rate 0.7% among 370,000;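 active means inhibition above a per-plate cutoff, mean inhibition of test wells between control levels plus 3 SD, cut at about 38% in these data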;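 further: cells cotransfected with COUP-TFII expression vector driving the NGFI-A reporter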
NR2E3 ag conf: NR2E3 agonism confirmed in two-hybrid assay | inhibition, % at 3.98 µM | CHO-S mammalian two-hybrid NR2E3-NCOR, luciferase luminescence | shares compounds with NR2E3 ag-1 | hit rate 51% among 2,300;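 active means average inhibition above a cutoff equal to the mean inhibition of all tested compounds plus one SD, cut at about 70% in these data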
VP16 counter: GAL4-VP16 reporter inhibition in NR2E3 agonist counterscreen; shares compounds with NR2E3 ag-1; CHO-S GAL4-VP16 luciferase reporter, luminescence; inhibition, % at 3.98 µM; hit rate 29% among 2,300; AID 624379;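 active means mean inhibition above a cutoff equal to the average over all tested compounds plus one standard deviation, cut at about 70% in these data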;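 further: luciferase from a UAS reporter driven by GAL4-VP16 transactivation; higher means less reporter light so more repression of VP16 activity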
GalR3 conf: confirmation of human galanin receptor 3 antagonists | shares compounds with GalR3 antag | HEK293 GalR3 CNG cAMP biosensor, membrane potential fluorescence; galR3 fused to GalR1 carboxy tail; challenged with forskolin and galanin at EC90 | inhibition, % at 3 µM | hit rate 59% among 1,600;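 active means inhibition above the primary screen's cutoff, the mean inhibition of all screened compounds plus 3 SD, cut at about 13% in these data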
HEK-CNG parental: counter-screen for GalR3 antagonists: nonspecific agonists in parental HEK-CNG cells; shares compounds with GalR3 antag; HEK293-CNG parental cells, cAMP membrane potential fluorescence; normalised: DMSO wells 0%, forskolin wells 100%; activation, % at 3 µM; hit rate 10% among 1,600; AID 652268; in the data active means activation above about 1.3%
VP16 Luc counter: VP16 inhibition counter-screen for COUP-TFII; shares compounds with COUP-TFII inh; HEK293 Gal4-VP16 luciferase reporter, luminescence; inhibition, % at 8.5 µM; hit rate 25% among 2,500; in the data active means inhibition above about 13%
NR2F2 inh conf: confirmation of human COUP-TFII (NR2F2) inhibitors; shares compounds with COUP-TFII inh; HEK293 NGFI-A luciferase reporter, luminescence; inhibition, % at 8.5 µM; hit rate 45% among 2,500; AID 687008;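 active means mean inhibition over three repeats above a set limit taken from the earlier primary screen, cut at about 38% in these data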
Of the large screens only hits and unclear results are named; the others gave an inactive call (follow-up assays come after a bar, where shown).

CCOC(=O)[C@]12Cc3cc(Cl)ccc3[C@H]1N(CC(=O)OC)C(=O)c1ccccc12	none (no result: CHT inh, CHT PAM, NR2E3 ag-2, GalR3 antag, COUP-TFII inh) | NR2E3 ag conf inactive | VP16 counter inactive
COc1ccc2[nH]c(C)c(CCNCc3cc(OC)c(OC)c(OC)c3)c2c1	none
COc1ccc2c(C)c(CC(=O)N3C[C@H]4C[C@@H](C3)c3cccc(=O)n3C4)c(=O)oc2c1	none
O=C(NCCN1CCC2(CC1)C(=O)NCN2c1ccccc1)c1cccc(F)c1	none (no result: CHT inh, CHT PAM, NR2E3 ag-1, NR2E3 ag-2)
C[C@]12CCC3C(CCC4=CC(O)CC[C@@]43/C=N/O)C1(O)CCC2C1=CC(=O)OC1 (some centres not stated)	GalR3 antag 15, COUP-TFII inh 75 | VP16 Luc counter 37 | NR2F2 inh conf 68
CCOC(=O)[C@]12Cc3cc(Cl)ccc3[C@H]1N(C(C)C)C(=O)c1ccccc12	COUP-TFII inh 41 (no result: CHT inh, CHT PAM, NR2E3 ag-2) | VP16 Luc counter 21 | NR2F2 inh conf 53
CN(C)c1ccc(-[n+]2c(-c3ccccc3)cc(-c3ccccc3)cc2-c2ccccc2)cc1	COUP-TFII inh 86 (no result: CHT inh, CHT PAM, NR2E3 ag-2) | NR2E3 ag conf 96 | VP16 counter inactive | VP16 Luc counter 27 | NR2F2 inh conf 90
CCC(=NCCC(c1ccccc1)c1ccccc1)c1c(O)[nH]c(=O)[nH]c1=O	GalR3 antag 26 | GalR3 conf 38 | HEK-CNG parental inactive
COC(=O)C1C(c2ccccc2)CC2CCC1N2C (configuration not stated)	none (no result: CHT inh, CHT PAM, NR2E3 ag-1, NR2E3 ag-2)
OC1CN2CCC(O)C2C(O)C1O (configuration not stated)	none (no result: CHT inh, CHT PAM, NR2E3 ag-1, NR2E3 ag-2)
O=c1[nH]c2ccccc2n1C1CCN(C(c2cc3ccccc3o2)c2nnnn2Cc2ccccc2)CC1 (configuration not stated)	none (no result: CHT inh, CHT PAM, NR2E3 ag-2)
CCc1ccc(CN2CCN(Cc3ccc(SC)cc3)CC2)cc1	GalR3 antag 50 | GalR3 conf 60 | HEK-CNG parental 1.4
CC(=O)O[C@@H]1/C=C/[C@](C)(O)C[C@@H](C)C/C=C/[C@H]2[C@H](O)[C@@](C)(O)[C@@H](C)[C@H]3[C@H](Cc4ccccc4)NC(=O)[C@@]312	none (no result: GalR3 antag, COUP-TFII inh)
CC1OC(OC2C=C3CCC4C(CCC5(C)C(c6ccc(=O)oc6)CCC45O)C3(C)CC2)C(O)C(OC2OC(CO)C(O)C(O)C2O)C1O (configuration not stated)	GalR3 antag 14, COUP-TFII inh 78 (no result: CHT inh, CHT PAM, NR2E3 ag-2) | GalR3 conf 39 | HEK-CNG parental 4.1 | VP16 Luc counter 54 | NR2F2 inh conf 80
CC12CCC3C(CCC4(O)CC(O)CCC34C=NO)C1(O)CCC2C1=COC(=O)C1 (configuration not stated)	GalR3 antag 23, COUP-TFII inh 81 (no result: CHT inh, CHT PAM, NR2E3 ag-2) | VP16 Luc counter 43 | NR2F2 inh conf 69
C[C@H](CO)N1C[C@H](C)[C@H](CN(C)C(=O)Oc2ccccc2)OCc2cnnn2CCCC1=O	none (no result: CHT inh, CHT PAM, NR2E3 ag-2)
C=CCn1c(O)c(C(CC)=Nc2cccc(C(=O)O)c2)c(=O)[nH]c1=O	GalR3 antag 15 | GalR3 conf inactive | HEK-CNG parental inactive
O=c1[nH]c2ccccc2n1C1CCN(C(c2cccs2)c2nnnn2-c2ccc3c(c2)OCCO3)CC1 (configuration not stated)	none (no result: CHT inh, CHT PAM, NR2E3 ag-2)
CC(C)(C)c1cc(C=C(C#N)C#N)cc(C(C)(C)C)c1O	NR2E3 ag-1 92.0, GalR3 antag 26.6 | NR2E3 ag conf 86.3 | VP16 counter 89.5 | GalR3 conf 17.8 | HEK-CNG parental 14.9
CC12CCC3C(CCC4(O)CC(O)CCC34C=O)C1(O)CCC2C1=CC(=O)OC1 (configuration not stated)	GalR3 antag 18, COUP-TFII inh 71 (no result: CHT inh, CHT PAM, NR2E3 ag-2) | GalR3 conf 47 | HEK-CNG parental 4.2 | VP16 Luc counter 24 | NR2F2 inh conf 64
CCOC(=O)[C@]12Cc3cc(Cl)ccc3[C@H]1N(Cc1ccccc1)C(=O)c1cc(OC)ccc12	none (no result: CHT inh, CHT PAM, NR2E3 ag-2)
CCCCCN1C(=O)c2cc(OC)ccc2[C@@]2(C(=O)OCC)Cc3cc(Cl)ccc3[C@@H]12	GalR3 antag 36 (no result: CHT inh, CHT PAM, NR2E3 ag-2) | GalR3 conf 52 | HEK-CNG parental 2.6
CCC(=O)[C@@H](C)[C@@H](O)[C@H](C)C[C@@H](C)C1OC(=O)C[C@@]2(O)CC=C(C)C(O2)C(C)=CCCC[C@H](O[C@H]2C[C@@H](OC(N)=O)[C@H](O)[C@@H](C)O2)C=C[C@H](C)C[C@H]1C (some centres not stated)	NR2E3 ag-1 93.4 (no result: CHT inh, CHT PAM, NR2E3 ag-2, GalR3 antag, COUP-TFII inh) | NR2E3 ag conf 97.6 | VP16 counter 84.1
Clc1cccc(N2Cc3cc(-c4ccccc4)ccc3-n3nncc3C2)c1	none (no result: CHT inh, CHT PAM, NR2E3 ag-2)
CCOC(=O)[C@]12Cc3cc(Cl)ccc3[C@H]1N(C1CCCCC1)C(=O)c1ccccc12	none (no result: CHT inh, CHT PAM, NR2E3 ag-2, GalR3 antag, COUP-TFII inh) | NR2E3 ag conf 96.5 | VP16 counter inactive
O=C(O)C(Br)Br	none (no result: CHT inh, CHT PAM, NR2E3 ag-1, NR2E3 ag-2)
O=C1NCN(c2ccccc2)C12CCN(C(c1cccc3ccccc13)c1nnnn1-c1ccc3c(c1)OCCO3)CC2 (configuration not stated)	none (no result: CHT inh, CHT PAM, NR2E3 ag-2)
Cc1ccc(-c2cc(-c3ccc(C)cc3)[n+](C)o2)cc1	COUP-TFII inh 69 | VP16 Luc counter inactive | NR2F2 inh conf 56
O=C(NC1CN2CCC1CC2)c1ccc(Cl)cc1 (configuration not stated)	none (no result: CHT inh, CHT PAM, NR2E3 ag-1, NR2E3 ag-2)
COc1ccc2nc(-c3ccc(CN4CCC(n5c(=O)[nH]c6cc(Cl)ccc65)CC4)cc3)c(-c3ccccc3)nc2c1	none (no result: CHT inh, CHT PAM, NR2E3 ag-1, NR2E3 ag-2)
COc1ccc2c(C)c(CC(=O)N3C[C@H]4C[C@@H](C3)c3cccc(=O)n3C4)c(=O)oc2c1C	GalR3 antag 20 | GalR3 conf inactive | HEK-CNG parental inactive
CCOC(=O)[C@]12Cc3cc(OC)ccc3[C@H]1N(CCC(=O)OC)C(=O)c1cc(OC)ccc12	none (no result: CHT inh, CHT PAM, NR2E3 ag-2)
COc1ccc(CNCCc2c(C)[nH]c3ccc(OC(F)(F)F)cc23)c(OC)c1	GalR3 antag 24, COUP-TFII inh 51 | GalR3 conf 90 | HEK-CNG parental inactive | VP16 Luc counter inactive | NR2F2 inh conf 45
